CHRM4 agonist = human M4 muscarinic receptor agonists, primary screen, CHO-K1 cells, Fluo-8 calcium fluorescence; CHO-K1 hM4/Gqi5; vehicle 0%, full acetylcholine response 100%; 0.14% of 360,000 active; AID 624127, 2012; activation, % at 3 µM;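 active = activation above the run mean over all test wells plus 3 SD, cut at about 32% in these data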;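 note: peak over basal fluorescence ratio per well then scaled between controls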
M4 antag = human M4 muscarinic receptor antagonists, primary screen, CHO cells, Fluo-8 calcium fluorescence; Muscarinic acetylcholine receptor M4 (Homo sapiens), P08173; CHO-hM4 cells, ACh EC80; inhibition, % at 3 µM; 0.73% of 360,000 active;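 active = inhibition above its plate's cutoff, the mean inhibition of sample wells plus 3 SD, cut at about 27% in these data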
M5 PAM = human M5 muscarinic receptor positive allosteric modulators, primary screen, CHO-K1 cells, Fluo-8 calcium fluorescence; activation, % at 3 µM; CHO-K1 hM5, ACh EC20 PAM; 0% = ACh EC20, 100% = ACh EC100; Muscarinic acetylcholine receptor M5 (Homo sapiens), P08912; 0.3% of 360,000 active;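 active = activation above the run cutoff, the mean activation of all test compounds plus 3 SD, cut at about 18% in these data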
Target sequence (P08912 whole entry, looked up): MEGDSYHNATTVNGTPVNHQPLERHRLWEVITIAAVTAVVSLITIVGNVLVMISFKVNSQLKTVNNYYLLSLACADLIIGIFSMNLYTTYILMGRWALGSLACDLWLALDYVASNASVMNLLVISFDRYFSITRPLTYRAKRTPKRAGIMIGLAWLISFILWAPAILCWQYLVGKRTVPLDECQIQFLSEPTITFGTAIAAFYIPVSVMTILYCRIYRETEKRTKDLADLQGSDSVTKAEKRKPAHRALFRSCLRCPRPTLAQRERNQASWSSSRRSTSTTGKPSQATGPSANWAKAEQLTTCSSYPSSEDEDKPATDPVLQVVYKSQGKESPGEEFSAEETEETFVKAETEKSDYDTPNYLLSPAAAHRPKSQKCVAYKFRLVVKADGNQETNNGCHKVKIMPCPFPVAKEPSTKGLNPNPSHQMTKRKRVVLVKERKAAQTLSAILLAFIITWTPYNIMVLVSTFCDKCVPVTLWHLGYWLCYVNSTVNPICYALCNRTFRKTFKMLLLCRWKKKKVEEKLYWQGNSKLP
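Replicates: One well per compound, no replicates | System: Human M5 receptor in CHO-K1 cells | Benchmarks: Low control EC20 acetylcholine (0%), high control EC100 acetylcholine (100%) | Probe or stimulus: Acetylcholine, EC20 level | Times: Fluo-8 loading 80 min at 37 °C plus 30 min room temperature | Signal: Intracellular calcium via Fluo-8 fluorescence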
CHRM5 agonist = human M5 muscarinic receptor agonists, primary screen, CHO-K1 cells, Fluo-8 calcium fluorescence | Muscarinic acetylcholine receptor M5 (Homo sapiens), P08912 | CHO-K1 hM5 cells; 0% DMSO wells, 100% maximal acetylcholine response | activation, % at 3 µM | 0.19% of 360,000 active | AID 624037, 2012;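 active = activation above the run's mean over test compounds plus 3 SD, cut at about 23% in these data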;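 note: signal is peak over basal fluorescence ratio across the kinetic read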
CHRM4 PAM = human M4 muscarinic receptor positive allosteric modulators, primary screen, CHO-K1 cells, Fluo-8 calcium fluorescence | AID 624126, 2012 | 0.4% of 360,000 active | activation, % at 3 µM | Muscarinic acetylcholine receptor M4 (Homo sapiens), P08173 | CHO-K1 hM4/Gqi5, ACh EC20; 0% = ACh EC20, 100% = maximal ACh;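 active = activation above its plate's cutoff, the mean activation of sample wells plus 3 SD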
M5 antag = human M5 muscarinic receptor antagonists, primary screen, CHO cells, Fluo-8 calcium fluorescence; CHO-hM5 cells, ACh EC80; 0.59% of 360,000 active; inhibition, % at 3 µM; AID 624040, 2012; Muscarinic acetylcholine receptor M5 (Homo sapiens), P08912;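 active = inhibition above a per-plate cutoff, the mean of that plate's test compounds plus 3 SD, cut at about 27% in these data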
A number is an active result; - = inactive. Rows were chosen to be rich in hits. Some 1.9% of all compounds tested hit in one or more screens of this group.

SMILES	CHRM4 agonist	M4 antag	M5 PAM	CHRM5 agonist	CHRM4 PAM	M5 antag
Cc1cccc(C(=O)NC(=S)NNC(=O)c2ccccc2Cl)c1	39.8	-	-	46.0	-	-
CCCn1c(SCC(=O)Nc2ccc(OCC)cc2)nnc1C(C)C	-	-	19	-	-	-
Cc1cccc(C)c1OCc1cc(C(=O)N(Cc2c(C)nn(C)c2C)C2CC2)no1	-	-	-	-	-	-
Cc1ccc(NC(=O)NNC(=O)COc2ccc([N+](=O)[O-])cc2)cc1C	-	-	-	-	-	-
COCCCNC(=O)c1ccc2sc([C@@H]3O[C@H](CO)[C@H](O)[C@H](O)[C@H]3O)nc2c1	-	-	-	-	-	-
Cc1ccc(C)c(N/C(N)=N/c2nc(C)cc(C)n2)c1	91	66	-	30	-	-
Cn1nc(CC(=O)Nc2ccc3c(c2)OCCO3)c2ccccc2c1=O	-	-	-	-	-	32.4
CC(=O)Nc1ccc(C(=O)OCC(=O)Nc2ccc(N3CCOCC3)cc2)cc1	-	-	-	-	-	-
COC(=O)CSc1ccc(S(=O)(=O)N2CCC(C)CC2)cc1[N+](=O)[O-]	-	-	-	-	25	-
CSc1ccc(S(=O)(=O)N2c3ccccc3CC2C)cc1 (stereo unspecified)	-	-	-	-	-	-
Cc1ccc(NC(=O)c2cnccn2)c(C)c1	-	-	-	-	-	-
Cc1cc(C)nc(/N=C(\N)N(Cc2ccccc2)Cc2ccccc2)n1	-	39	-	-	-	92
O=C(O)CCN1C(=O)C2CCCCC2C1=O (stereo unspecified)	-	-	-	-	19	-
O=C(NCc1ccccc1Cl)C1CCCN(c2ncnc3c2nc2n3CCCCC2)C1 (stereo unspecified)	-	-	-	-	-	-
O=C(Nc1ccc(F)cc1)c1cc2cc(Cl)ccc2[nH]1	-	-	-	-	-	31
CCOC(=O)N1CCN(C(=O)C[C@@H]2C[C@@]3(C(=O)OCC)CCCC=C3N(Cc3ccc4c(c3)OCO4)C2=O)CC1	-	-	-	-	-	-
O=C(NCCN1CCCC1)c1ccc(Cn2c(=S)[nH]c3cc4c(cc3c2=O)OCO4)cc1	-	-	-	27.6	-	-
COc1cc(C(=O)NCCCC2CCCC2)ccc1OC1CCN(C(C)=O)CC1	-	-	-	-	-	-
Cc1ccc(S(=O)(=O)N(C)C)cc1NC(=O)CN1C(=O)NC2(CCCCCC2)C1=O	-	-	-	-	-	29
CCOC(=O)/C(=C/C=C1\Sc2cc(OCC)c(OCC)cc2N1CC)C(C)=O	-	-	-	147	-	36
Cc1c(Cl)cccc1NC(=O)CNC(=O)c1ccc(F)cc1	-	-	-	-	-	-
Nc1cc(=O)[nH]c(SCC(=O)N2N=C(c3ccc4ccccc4c3)CC2c2ccccc2)n1 (stereo unspecified)	-	36.0	-	-	-	-
CCCC(=O)Nc1ccc2c(c1)nc1n2CCN(CCOC)C1	-	-	-	-	-	-
COc1ccc(OC)c(-c2cc(C(=O)N/N=C/c3cc(OC)c(OC)cc3OC)c3ccccc3n2)c1	-	-	-	-	-	-
Nc1c(C(=O)O)sc2nc(-c3ccccc3)cc(-c3ccc(F)cc3)c12	-	-	20.6	-	-	-
SMILES	CHRM4 agonist	M4 antag	M5 PAM	CHRM5 agonist	CHRM4 PAM	M5 antag
Fc1ccccc1CN1CCCN(C(=S)Nc2cccc(Cl)c2)C1	-	-	-	-	-	29
Cc1onc(-c2c(Cl)cccc2Cl)c1C(=O)N1CCc2ccccc21	-	38	-	-	-	-
Cc1cc(C)n(CC(C)(O)c2ccccc2)n1 (stereo unspecified)	-	-	-	-	-	-
Cc1c(NC(=O)c2cc(-n3cnnc3)ccc2Cl)cccc1-c1nc2ccccc2s1	-	-	-	-	-	-
CSCCC(NC(=O)c1ccco1)C(=O)N(C)CC(=O)Nc1c(Cl)cccc1Cl (stereo unspecified)	-	-	-	-	-	-
O=C(Cn1nc(C(=O)O)c2ccccc2c1=O)Nc1ccccc1C(F)(F)F	-	-	-	-	-	-
CC(Sc1nnc(C2CC2)n1C1CC1)C(=O)N(C)Cc1cccc(F)c1 (stereo unspecified)	-	-	-	-	-	-
O=[N+]([O-])c1c(Nc2cccc(O)c2)cc(Cl)c2nonc12	-	60.0	-	-	-	-
CC(C)C(=O)N1CCN(c2ccccc2NC(=O)c2ccc(C#N)cc2F)CC1	-	-	-	-	-	-
FC(F)C(F)(F)c1cc(-c2ccc(Cl)cc2)n[nH]1	-	28	-	-	-	-
O=C(NC(c1cccnc1)C(F)(F)F)c1cc(COc2ccc3c(c2)CCCC3)on1 (stereo unspecified)	-	-	-	-	-	29
CC1(C)N=C(N)NC(=NCCCOc2ccc([N+](=O)[O-])cc2)N1	-	-	-	-	-	-
CCOc1ccccc1C(=O)OCC(=O)NCCNC(=O)COC(=O)c1ccccc1OCC	-	-	37.7	-	-	-
Cc1cn([C@H]2C[C@H](O)[C@@H](COS(=O)(=O)O)O2)c(=O)[nH]c1=O	-	-	-	-	-	-
CCOc1ccccc1NC(=O)c1cccc(N2C(=O)CCC2=O)c1	-	-	-	-	-	-
CN1C=CC=C/C1=C1\SC(=S)N(c2ccccc2)C1=O	-	-	-	-	17.1	-
CN(C)c1ccc(/C=C/c2nc3ccccc3c(=O)n2CCO)cc1	42.0	-	-	-	-	-
CCN(CC)CCNC(=O)c1ccc(N)cc1	-	29	-	-	-	-
COC(=O)c1ccc(N2C(c3cc(OC)cc(OC)c3)=Cc3ccc(-c4ccc(C(N)=O)cc4)cc3C2CC(=O)C2CC2)cc1 (stereo unspecified)	-	-	-	-	-	-
O=C(c1cccc(Cl)c1)C1CCCN(Cc2ccc(N3CCNC3=O)cc2)C1 (stereo unspecified)	-	29	-	-	-	-
